ChEMBL document CHEMBL3525910, “Pharmacokinetics of oral D-serine in D-amino acid oxidase knockout mice” (Drug Metab Dispos, 2012)

Legend:
Type in all cases: ADME, organism-based
[1] = AUC (0 to infinity) in wild-type mouse at 30 mg/kg, po in presence of CBIO; design: time infinity, dose 30 mg/kg, route oral; conditions: plasma
Outline: (§1)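 Mice (wild-type 129SvEv or DAAO knockout; n = 3–6 per time point, n = 2 at 120 and 240 min for the group also given CBIO 30 mg/kg in 10% DMSO/0.9% saline) dosed orally, 10 ml/kg, with D-serine 30 mg/kg. Cardiac-puncture blood taken at 30, 60, 120, 240 min into heparin tubes and spun to plasma. Methanol extraction, derivatization, then HPLC fluorescence (ex 344/em 443 nm). Parameters from noncompartmental analysis.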

[2] = AUC (0 to last) in DAAO knockout mouse at 30 mg/kg, po; design: time 0 - last, dose 30 mg/kg, route oral; conditions: plasma
Outline: (§2)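 DAAO knockout mice were dosed orally (10 ml/kg) with D-serine 30 mg/kg, n = 3–6 per time point, and plasma was taken at 30–240 min. D-serine was measured by methanol extraction, derivatization and reversed-phase HPLC with fluorescence detection. Cmax and Tmax are observed values. t½ = 0.693/λz with uniform weighting. AUClast is by the log-linear trapezoidal rule, with variance by Bailer's method.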

[3] = Elimination half life in wild-type mouse at 30 mg/kg, po in presence of CBIO; design: dose 30 mg/kg, route oral; conditions: in vivo, read-out: beta t1/2 (converted); outline: as §1
[4] = Cmax in DAAO knockout mouse at 30 mg/kg, po; design: dose 30 mg/kg, route oral; conditions: in vivo; outline: as §1
[5] = AUC (0 to infinity) in wild-type mouse at 30 mg/kg, po; design: time infinity, dose 30 mg/kg, route oral; conditions: plasma; outline: as §1
[6] = Tmax in DAAO knockout mouse at 30 mg/kg, po; design: dose 30 mg/kg, route oral; conditions: in vivo; outline: as §1
[7] = Elimination half life in wild-type mouse at 30 mg/kg, po; design: dose 30 mg/kg, route oral; conditions: in vivo, read-out: beta t1/2 (converted); outline: as §1
[8] = AUC (0 to last) in wild-type mouse at 30 mg/kg, po; design: time 0 - last, dose 30 mg/kg, route oral; conditions: plasma; outline: as §1
Cerebellum [9] = experiment: Drug uptake in DAAO knockout mouse cerebellum at 30 mg/kg, po after 1 hr; design: dose 30 mg/kg, route oral; conditions: in vivo
Outline: (§3)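 Wild-type or DAAO knockout mice were given D-serine 30 mg/kg orally. At 1 h, cerebellum and frontal cortex were excised, weighed and frozen at −80°C. Tissue was homogenized and sonicated in 20 volumes (w/v) methanol and spun at 50,000g for 15 min at 4°C. The supernatant was dried, derivatized for 2 min at room temperature, and D-serine was quantified by C18 HPLC with fluorescence detection.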

[10] = Tmax in wild-type mouse at 30 mg/kg, po; design: dose 30 mg/kg, route oral; conditions: in vivo; outline: as §1
Cortex [11] = experiment: Drug uptake in wild-type mouse cortex at 30 mg/kg, po after 1 hr; design: dose 30 mg/kg, route oral; conditions: in vivo; outline: as §3
Cerebellum [12] = experiment: Drug uptake in wild-type mouse cerebellum at 30 mg/kg, po after 1 hr; design: dose 30 mg/kg, route oral; conditions: in vivo; outline: as §3
[13] = Cmax in wild-type mouse at 30 mg/kg, po in presence of CBIO; design: dose 30 mg/kg, route oral; conditions: in vivo; outline: as §1
Cortex [14] = experiment: Drug uptake in DAAO knockout mouse cortex at 30 mg/kg, po after 1 hr; design: dose 30 mg/kg, route oral; conditions: in vivo; outline: as §3
[15] = AUC (0 to last) in wild-type mouse at 30 mg/kg, po in presence of CBIO; design: time 0 - last, dose 30 mg/kg, route oral; conditions: plasma; outline: as §1
[16] = Cmax in wild-type mouse at 30 mg/kg, po; design: dose 30 mg/kg, route oral; conditions: in vivo; outline: as §1
[17] = Elimination half life in DAAO knockout mouse at 30 mg/kg, po; design: dose 30 mg/kg, route oral; conditions: in vivo, read-out: beta t1/2; outline: as §2
[18] = Tmax in wild-type mouse at 30 mg/kg, po in presence of CBIO; design: dose 30 mg/kg, route oral; conditions: in vivo; outline: as §1

AUC(0-inf) [1]: 80900 ng·h/mL
AUC(0-t) [2]: 95800 ng·h/mL
half-life [3]: 1.5 h
Cmax [4]: 27800 ng/mL
AUC(0-inf) [5]: 46000 ng·h/mL
Tmax [6]: 2.7 h
half-life [7]: 1.2 h
AUC(0-t) [8]: 40600 ng·h/mL
Drug uptake (Cerebellum [9]): Active
Tmax [10]: 0.7 h
Drug uptake (Cortex [11]): Active
Drug uptake (Cerebellum [12]): Not Active
Cmax [13]: 24300 ng/mL
Drug uptake (Cortex [14]): Active
AUC(0-t) [15]: 65800 ng·h/mL
Cmax [16]: 19600 ng/mL
half-life [17]: > 10 h
Tmax [18]: 1 h
Compound: N[C@H](CO)C(=O)O [(D)-SERINE]
